Results on one compound are retold here after ChEMBL document CHEMBL1667739, “Pitiprolamide, a proline-rich dolastatin 16 analogue from the marine cyanobacterium Lyngbya majuscula from Guam” (J Nat Prod, 2011).

Common to all, as to type: functional
Common to all, as to conditions: ATCC 25177, 288 h, read-out: DIZ

The test system of assay [1] is Mycobacterium tuberculosis. Nature of the assay: Antimycobacterial activity against Mycobacterium tuberculosis ATCC 25177 at 1 ug after 12 days by disc diffusion assay. A digest of the protocol: (§1)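 Compound dissolved in EtOH and loaded onto sterile filter-paper discs. Dried discs were placed on an inoculated agar plate and incubated 12 days at 37 °C. The diameter of the inhibition zone was then measured.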

Assay [2] relates to Mycobacterium tuberculosis. Nature of the assay: Antimycobacterial activity against Mycobacterium tuberculosis ATCC 25177 at 10 ug after 12 days by disc diffusion assay. A digest of the protocol:
as §1
(Agar diffusion results depend on both activity and mobility in agar.)

In assay [3] the test system is Mycobacterium tuberculosis. Nature of the assay: Antimycobacterial activity against Mycobacterium tuberculosis ATCC 25177 at 5 ug after 12 days by disc diffusion assay. A digest of the protocol: as §1

Regarding `CN[C@@H]1[C@H](O[C@H]2[C@H](O[C@H]3[C@H](O)[C@@H](O)[C@H](N=C(N)N)[C@@H](O)[C@@H]3N=C(N)N)O[C@@H](C)[C@]2(O)C=O)O[C@@H](CO)[C@H](O)[C@H]1O` [STREPTOMYCIN], the zone of inhibition at 1 µg/disc in assay [1] is 0 mm. Moreover, in assay [2], the zone of inhibition at 10 µg/disc turned out to be 40 mm. Also, the zone of inhibition at 5 µg/disc in assay [3] came out at 30 mm.
